The source made the active and inactive calls. The rule behind the calls is not given here.
Tests used:
[1] = Inhibition of H+/K+ ATPase in hog gastric mucosa; type: tissue-based, Sus scrofa
Method in brief: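 Hog gastric mucosa H+/K+-ATPase (0.5-1 µg/100 µL, with nigericin 1:1) in 4 mM Pipes/8 mM Tris pH 7.4, 0.25 M sucrose, 1 mM MgCl2, stimulated by 1 mM KCl. Compound 1e-4 to 1e-9 M final from DMSO stocks. Started with 1 mM Na-ATP, 30 min room temperature. Phosphate read by malachite green at 680 nm after 15 min.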

Gastric gland = test: Inhibition of acid secretion in rabbit intact gastric glands assessed as […] accumulation; type: functional, tissue-based; conditions: Oryctolagus cuniculus
Method in brief: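 Isolated gastric glands in Krebs-Henseleit with 2 mg/mL rabbit serum albumin and 2 mg/mL glucose. Incubated 30 min at 37 °C, shaking, with 0.125 µM 14C-aminopyrine at pH 7.4, stimulated by 1 mM dibutyryl cAMP, inhibitor 3 nM-100 µM. Stopped by centrifugation. Accumulation taken from pellet/supernatant radioactivity ratio. IC50 from fitted inhibition equation.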

[2] = Dissociation constant, pKa of the compound; type: physicochemical
Method in brief: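 Potentiometric cosolvent titration in 0.15 mol/L KCl, pH 2.0-11.0, 25 °C, methanol as cosolvent in varying portions; titrants 0.5 mol/L KOH and HCl.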

Rattus norvegicus [3] = test: Inhibition of pentagastrin-stimulated acid secretion in perfused Ghosh Schild rat stomach at 1 umol/kg, intraduodenal; type: functional; design: scale not given: the % may be the effect or the level left
Method in brief: (§1)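 Anaesthetised rat with perfused stomach: 37 °C saline at 0.5 mL/min. Effluent titrated to pH 7 with 0.01 N NaOH in 15-min fractions. Secretion driven by continuous iv pentagastrin, 1 µg/kg (1.65 mL/h). Compound given intraduodenally in 2.5 mL/kg volume 60 min after infusion start. Body temperature held at 37.8-38 °C.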

[4] = Distribution coefficient, log D of the compound; type: physicochemical; conditions: octanol/water
Method in brief: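 Distribution between 1-octanol and aqueous KCl measured by potentiometric titration over pH 2.0-11.0 at 25 °C.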

Rattus norvegicus [5] = test: Inhibition of pentagastrin-stimulated acid secretion in intraduodenally dosed perfused Ghosh Schild rat stomach; type: functional; conditions: intraduodenal; method in brief: as §1

Cc1nc2c3c(c(C(=O)NC4CC4)cn2c1C)CCC(c1ccccc1)O3 (racemic)
pIC50 [1]: 6 | IC50 (Gastric gland): 1000 nM | pKa [2]: 6.69 | Activity (Rattus norvegicus [3]): 82% | logD [4]: 3.22

Cc1nc2c3c(c(C(=O)N(C)C)cn2c1C)CCC(c1ccc(F)cc1)O3 (racemic)
pIC50 [1]: 6.2 | ED50 (Rattus norvegicus [5]): 0.35 µmol/kg | IC50 (Gastric gland): 398 nM | pKa [2]: 6.74 | logD [4]: 2.78

CCN(CC)C(=O)c1cn2c(C)c(C)nc2c2c1CCC(c1ccccc1)O2 (racemic)
pIC50 [1]: 5.2 | IC50 (Gastric gland): 794 nM | pKa [2]: 6.75 | Activity (Rattus norvegicus [3]): 23% | logD [4]: 3.2

Cc1nc2c3c(c(C(=O)N(C)C)cn2c1CO)CCC(c1ccccc1)O3 (racemic)
pIC50 [1]: 5.6 | IC50 (Gastric gland): 31600 nM | pKa [2]: 5.86 | Activity (Rattus norvegicus [3]): 55% | logD [4]: 1.52

CCOc1ccc(NC(=O)c2cn3c(C)c(C)nc3c3c2CCC(c2ccccc2)O3)cc1 (racemic)
pIC50 [1]: > 6 | IC50 (Gastric gland): 200 nM | pKa [2]: 6.57 | Activity (Rattus norvegicus [3]): 33% | logD [4]: 4.3

CCc1c(C)nc2c3c(c(C(=O)N(C)C)cn12)CC[C@@H](c1ccccc1)O3
pIC50 [1]: 5.5 | ED50 (Rattus norvegicus [5]): 1.2 µmol/kg | IC50 (Gastric gland): 1260 nM

CON(C)C(=O)c1cn2c(C)c(C)nc2c2c1CCC(c1ccccc1)O2 (racemic)
pIC50 [1]: 5.8 | ED50 (Rattus norvegicus [5]): 0.4 µmol/kg | IC50 (Gastric gland): 398 nM | pKa [2]: 6.49 | logD [4]: 2.6

Cc1nc2c3c(c(C(=O)N4CCCC4)cn2c1C)CCC(c1ccccc1)O3 (racemic)
pIC50 [1]: 5.8 | IC50 (Gastric gland): 316 nM | pKa [2]: 6.73 | Activity (Rattus norvegicus [3]): 47% | logD [4]: 2.83

CC#CC(O)c1c(C)nc2c3c(c(C(=O)N(C)C)cn12)CCC(c1ccccc1)O3 (racemic)
pIC50 [1]: < 4 | pKa [2]: 5.58 | Activity (Rattus norvegicus [3]): 22% | logD [4]: 2.5

Cc1nc2c3c(c(C(=O)NC4CCC4)cn2c1C)CCC(c1ccccc1)O3 (racemic)
pIC50 [1]: 5.2 | IC50 (Gastric gland): 398 nM | pKa [2]: 6.68 | Activity (Rattus norvegicus [3]): 26% | logD [4]: 3.76

Cc1nc2c3c(c(C(=O)N4CC4)cn2c1C)CCC(c1ccccc1)O3 (racemic)
pIC50 [1]: 5.3 | IC50 (Gastric gland): 398 nM | pKa [2]: 6.63 | Activity (Rattus norvegicus [3]): 35% | logD [4]: 2.9

Cc1nc2c3c(c(C(=O)N(C)C)cn2c1C)CCC(c1ccccc1)O3 (racemic)
pIC50 [1]: 5.8 | ED50 (Rattus norvegicus [5]): 0.5 µmol/kg | IC50 (Gastric gland): 501 nM | pKa [2]: 7.15 | logD [4]: 2.83

Cc1nc2c3c(c(C(=O)N4CCNCC4)cn2c1C)CCC(c1ccccc1)O3 (racemic)
pIC50 [1]: 5.3 | Activity (Gastric gland): inactive | pKa [2]: 6.44 | Activity (Rattus norvegicus [3]): 36% | logD [4]: 1.53

Cc1nc2c3c(c(C(=O)N4CCC4)cn2c1C)CCC(c1ccccc1)O3 (racemic)
pIC50 [1]: 6.2 | IC50 (Gastric gland): 398 nM | pKa [2]: 6.64 | Activity (Rattus norvegicus [3]): 75% | logD [4]: 2.6

Cc1nc2c3c(c(C(=O)N(C)C)cn2c1Br)CC[C@@H](c1ccccc1)O3
pIC50 [1]: 5 | ED50 (Rattus norvegicus [5]): 1.5 µmol/kg | IC50 (Gastric gland): 6310 nM

Cc1nc2c3c(c(C(=O)N(C)C)cn2c1CN(C)C)CCC(c1ccccc1)O3 (racemic)
pIC50 [1]: 5 | pKa [2]: 4.09 | Activity (Rattus norvegicus [3]): 20% | logD [4]: 1.8

CCOC(=O)c1cn2c(C)c(C)nc2c2c1CCC(c1ccccc1)O2 (racemic)
pIC50 [1]: 6 | IC50 (Gastric gland): 2510 nM | pKa [2]: 6.35 | Activity (Rattus norvegicus [3]): 34% | logD [4]: 4.56

CCc1c(C)nc2c3c(c(C(=O)N(C)C)cn12)CCC(c1ccccc1)O3 (racemic)
pIC50 [1]: 5 | IC50 (Gastric gland): 2000 nM | pKa [2]: 6.7 | Activity (Rattus norvegicus [3]): 30% | logD [4]: 3

Cc1nc2c3c(c(C(=O)N(C)C)cn2c1CO)CC[C@@H](c1ccccc1)O3
pIC50 [1]: 5.8 | ED50 (Rattus norvegicus [5]): 5 µmol/kg | IC50 (Gastric gland): 7940 nM

Cc1nc2c3c(c(C(=O)N(C)C)cn2c1C)CC[C@H](c1ccc(F)cc1)O3
pIC50 [1]: 5.7 | ED50 (Rattus norvegicus [5]): 1.5 µmol/kg | IC50 (Gastric gland): 1000 nM

Cc1nc2c3c(c(C(=O)N(C)C)cn2c1CO)CC[C@H](c1ccccc1)O3
pIC50 [1]: 4.2 | ED50 (Rattus norvegicus [5]): > 6 µmol/kg | Activity (Gastric gland): inactive

CC(=O)c1c(C)nc2c3c(c(C(=O)N(C)C)cn12)CC[C@@H](c1ccccc1)O3
pIC50 [1]: < 4 | ED50 (Rattus norvegicus [5]): 0.1 µmol/kg | Activity (Gastric gland): inactive

CNC(=O)c1cn2c(C)c(C)nc2c2c1CCC(c1ccccc1)O2 (racemic)
pIC50 [1]: 5.6 | ED50 (Rattus norvegicus [5]): 0.6 µmol/kg | IC50 (Gastric gland): 1000 nM | pKa [2]: 6.74 | logD [4]: 2.8

Cc1nc2c3c(c(C(=O)Nc4ccccc4)cn2c1C)CCC(c1ccccc1)O3 (racemic)
pIC50 [1]: 5.5 | ED50 (Rattus norvegicus [5]): 0.3 µmol/kg | IC50 (Gastric gland): 251 nM | pKa [2]: 6.59 | logD [4]: 5

Cc1nc2c3c(c(C(=O)NC4CC4)cn2c1C)CC[C@@H](c1ccccc1)O3
pIC50 [1]: 5.7 | ED50 (Rattus norvegicus [5]): 0.25 µmol/kg | IC50 (Gastric gland): 100 nM

Cc1nc2c3c(c(C(=O)N(C)C)cn2c1C)CC[C@@H](c1ccc(F)cc1)O3
pIC50 [1]: 6.5 | ED50 (Rattus norvegicus [5]): 0.25 µmol/kg | IC50 (Gastric gland): 158 nM

Cc1ccccc1[C@@H]1CCc2c(C(=O)N(C)C)cn3c(C)c(C)nc3c2O1
pIC50 [1]: 6.3 | ED50 (Rattus norvegicus [5]): 0.4 µmol/kg | IC50 (Gastric gland): 251 nM

Cc1nc2c3c(c(C(N)=O)cn2c1C)CCC(c1ccccc1)O3 (racemic)
pIC50 [1]: 5.9 | ED50 (Rattus norvegicus [5]): 0.8 µmol/kg | IC50 (Gastric gland): 2510 nM | pKa [2]: 6.52 | logD [4]: 2.53

Cc1nc2c3c(c(C(=O)N4CCC4)cn2c1C)CC[C@@H](c1ccccc1)O3
pIC50 [1]: 6.4 | ED50 (Rattus norvegicus [5]): 0.2 µmol/kg | IC50 (Gastric gland): 50.1 nM

Cc1ccccc1C1CCc2c(C(=O)N(C)C)cn3c(C)c(C)nc3c2O1 (racemic)
pIC50 [1]: 6.2 | ED50 (Rattus norvegicus [5]): 0.4 µmol/kg | IC50 (Gastric gland): 200 nM | pKa [2]: 6.74 | logD [4]: 2.76

CON(C)C(=O)c1cn2c(C)c(C)nc2c2c1CC[C@@H](c1ccccc1)O2
pIC50 [1]: 5.6 | ED50 (Rattus norvegicus [5]): 0.4 µmol/kg

Cc1nc2c3c(c(C(=O)N4CCCC4)cn2c1C)CC[C@@H](c1ccccc1)O3
pIC50 [1]: 6.4 | ED50 (Rattus norvegicus [5]): 1 µmol/kg | IC50 (Gastric gland): 200 nM

Cc1ccccc1[C@H]1CCc2c(C(=O)N(C)C)cn3c(C)c(C)nc3c2O1
pIC50 [1]: 6.1 | ED50 (Rattus norvegicus [5]): 1.3 µmol/kg | IC50 (Gastric gland): 251 nM

Cc1nc2c3c(c(C4=NCCO4)cn2c1C)CCC(c1ccccc1)O3 (racemic)
pIC50 [1]: 6 | ED50 (Rattus norvegicus [5]): 2 µmol/kg | IC50 (Gastric gland): 794 nM

Cc1nc2c3c(c(C(=O)N(C)C)cn2c1C)CC[C@@H](c1ccccc1F)O3
pIC50 [1]: 6.3 | ED50 (Rattus norvegicus [5]): 0.2 µmol/kg | IC50 (Gastric gland): 79.4 nM

Cc1nc2c3c(c(C(=O)N(C)C)cn2c1Br)CCC(c1ccccc1)O3 (racemic)
pIC50 [1]: 4.9 | ED50 (Rattus norvegicus [5]): 1 µmol/kg | IC50 (Gastric gland): 12600 nM | pKa [2]: 4.68 | logD [4]: 3.2

Cc1nc2c3c(c(C(N)=O)cn2c1C)CC[C@@H](c1ccccc1)O3
ED50 (Rattus norvegicus [5]): 1 µmol/kg | IC50 (Gastric gland): 1580 nM

Cc1nc2c3c(c(C(=O)N(C)C)cn2c1C)CC[C@@H](c1ccccc1)O3
pIC50 [1]: 6.8 | ED50 (Rattus norvegicus [5]): 0.22 µmol/kg | IC50 (Gastric gland): 200 nM

— ChEMBL document CHEMBL1138298, “Synthesis and evaluation of 7H-8,9-dihydropyrano[2,3-c]imidazo[1,2-a]pyridines as potassium-competitive acid blockers” (J Med Chem, 2007)
